High-throughput results from PubChem BioAssay.
In the library only some 2.5% were active in any assay of this set; here they are far more common.
SENP7 block: blocks the human protease SENP7; inhibition, % at 5 µM; Q9BQF6; recombinant SENP7, Z-RLRGG-aminoluciferin luminescence, 40 min; AID 434973; 1.5% of 330,000 active;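 active = inhibition above about 50% at the single test dose, limit read from the data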;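 also: plate controls were DMSO with enzyme for no effect and no enzyme buffer wells for full effect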
SENP8 block-1: inhibitors of human SENP8 protease; recombinant SENP8, Nedd8 substrate fluorescence; 0.64% of 360,000 active; Q96LD8; AID 602440; inhibition, % at 20 µM; in the data active = inhibition mostly above about 40%, no sharp cut-off; inactive = mostly below about 27%
SENP1 inh: inhibitors of human SENP1 SUMO protease catalytic domain. 0.21% of 360,000 active. inhibition, % at 10 µM. recombinant SENP1 catalytic domain, CyPet-SUMO1-YPet FRET cleavage. AID 624204. Q9P0U3;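 active = inhibition at least 30% at 10 µM, raw YFP signal under a set limit, fluorescence ratio 0.5 to 1.5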;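 also: 0% = enzyme with DMSO and 100% = no enzyme wells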
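Compound: 10 µM single point, 0.5% DMSO; Test system: hSENP1 catalytic domain, recombinant; Timing: 50 min reaction at room temperature; Technique: FRET, CFP and YFP emission; Control set: no-enzyme wells low, DMSO-plus-enzyme wells high control.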
SENP8 block-2: blocks the human protease SENP8; Q96LD8; purified SENP8, Z-RLRGG-aminoluciferin cleavage, luminescence; inhibition, % at 10 µM; 1.2% of 330,000 active; AID 2540; in the data active = inhibition above about 50%
SENP6 inh: SENP6 protease inhibition; inhibition, % at 10 µM; 1.8% of 330,000 active; Recombinant SENP6 catalytic domain, aminoluciferin luminescence; Q9GZR1;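 active = inhibition above about 50% at the single tested dose, limit read from the data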;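 also: plate controls were DMSO wells with enzyme for no effect and DMSO wells lacking enzyme for full effect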
Target sequence (Q9GZR1 628-1112 limits assumed): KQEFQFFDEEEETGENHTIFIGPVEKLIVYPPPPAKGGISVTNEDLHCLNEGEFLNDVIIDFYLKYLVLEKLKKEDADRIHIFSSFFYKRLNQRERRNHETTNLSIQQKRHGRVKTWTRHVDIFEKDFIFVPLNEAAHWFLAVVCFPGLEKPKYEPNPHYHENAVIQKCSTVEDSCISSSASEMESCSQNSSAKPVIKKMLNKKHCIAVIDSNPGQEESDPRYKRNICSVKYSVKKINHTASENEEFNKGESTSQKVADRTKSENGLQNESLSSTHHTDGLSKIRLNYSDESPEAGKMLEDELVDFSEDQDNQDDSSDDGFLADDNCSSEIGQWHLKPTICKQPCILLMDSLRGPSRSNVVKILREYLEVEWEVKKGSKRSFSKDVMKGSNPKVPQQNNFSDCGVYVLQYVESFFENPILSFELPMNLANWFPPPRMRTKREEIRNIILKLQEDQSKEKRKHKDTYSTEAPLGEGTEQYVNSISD
SENP8 conf-1: confirmation of human SENP8 protease inhibitors | inhibition, % at 12.5 µM | shares compounds with SENP7 block | 40% of 6,200 active | Recombinant SENP8, Z-RLRGG-aminoluciferin luminescence, 60 min;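 active = mean inhibition across replicates above about 50%, limit read from the data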
SENP6 confirm: human SENP6 inhibition, confirmed; shares compounds with SENP7 block; recombinant SENP6, Z-RLRGG-aminoluciferin luminescence; inhibition, % at 12.5 µM; 58% of 6,200 active; AID 488915
SENP7 conf: confirmation of human SENP7 protease inhibitors. shares compounds with SENP7 block. recombinant SENP7, Z-RLRGG-aminoluciferin luminescence, 40 min. inhibition, % at 12.5 µM. 69% of 6,200 active
Casp3 select: inhibits human caspase-3 in SENP selectivity test; shares compounds with SENP7 block; purified caspase-3, Z-DEVD-aminoluciferin luminescence, 60 min; inhibition, % at 12.5 µM; 60% of 6,200 active; AID 488918;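 active = mean inhibition above about 50%, limit read from the data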;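 also: plate controls were enzyme with DMSO for no effect and wells without caspase-3 for full effect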
SENP luc ctr: interferes with luciferase luminescence in SENP counter-screen | shares compounds with SENP7 block | Pre-incubated SENP8/Z-RLRGG-aminoluciferin, luciferase luminescence interference | inhibition, % at 12.5 µM | 39% of 6,200 active;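 active = mean inhibition above about 50% when retested at one dose, limit read from the data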;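 also: plate controls were DMSO wells with completed reaction for no effect and substrate without enzyme for full effect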
SENP8 conf-2: confirmation of human SENP8 protease inhibitors; shares compounds with SENP8 block-1; purified SENP8, Nedd8-AMC/pro-Nedd8 cleavage fluorescence, 30 min; inhibition, % at 25 µM; 15% of 1,400 active; AID 624319; in the data active = inhibition mostly above about 39%, no sharp cut-off; inactive = mostly below about 34%
SENP1 conf: SENP1 (human) inhibition, single concentration confirmation; inhibition, % at 10 µM; shares compounds with SENP1 inh; recombinant SENP1, CyPet-SUMO1-YPet FRET cleavage; 34% of 520 active; in the data active = inhibition mostly above about 35%, no sharp cut-off; inactive = mostly below about 32%;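 also: 0% = enzyme with DMSO and 100% = no enzyme control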
SENP1 kinetic: confirmation of human SENP1 SUMO protease inhibitors, kinetic | shares compounds with SENP1 inh | recombinant SENP1, CyPet-SUMO1-YPet FRET kinetic cleavage | inhibition, % at 10 µM | 26% of 520 active; in the data active = inhibition mostly above about 32%, no sharp cut-off; inactive = mostly below about 29%;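 also: 0% = DMSO with enzyme and 100% = no enzyme substrate only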
Active calls of the source: *.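 The calls were made as follows, unless noted: active = mean inhibition above about 50% in the one-dose retest (limit read from the data); inactive = the rest.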

`O=C1Cc2ccccc2C(=O)N1c1cccc(Cl)c1` gave SENP7 block 18, SENP8 block-1 71*, SENP1 inh -3, SENP8 block-2 10, SENP6 inh 52*, SENP8 conf-1 9, SENP6 confirm 33, SENP7 conf 22, Casp3 select 14, SENP luc ctr 3 and SENP8 conf-2 41.
Nc1ccc(N2CCCCC2)c2nonc12 was read as SENP7 block 25, SENP8 block-1 80*, SENP1 inh 13, SENP8 block-2 58*, SENP6 inh 90*, SENP8 conf-1 30, SENP6 confirm 56*, SENP7 conf 20, Casp3 select -3, SENP luc ctr -3 and SENP8 conf-2 70*.
`COCCn1c(N)c(Sc2ccc([N+](=O)[O-])cc2)c(=O)[nH]c1=O` gave SENP7 block -4, SENP8 block-1 22, SENP1 inh 3, SENP8 block-2 -6 and SENP6 inh -1.
Screening Oc1ccc(N2Cc3ccccc3C2)cc1 returned SENP7 block 1, SENP8 block-1 9, SENP1 inh -3, SENP8 block-2 -8 and SENP6 inh -2.
For C[n+]1cccc2c(Br)ccc([O-])c21 the results were SENP7 block 87*, SENP8 block-1 117*, SENP1 inh 8, SENP8 block-2 93*, SENP6 inh 95*, SENP8 conf-1 11, SENP6 confirm 40, SENP7 conf 17, Casp3 select 6, SENP luc ctr -1 and SENP8 conf-2 69*.
`Cc1ccc(C(=O)Nc2ccc3c(c2)nc(CCNC(=O)c2ccco2)n3C)cc1` gave SENP7 block 0, SENP8 block-1 18, SENP1 inh 1, SENP8 block-2 3 and SENP6 inh -12.
Screening COc1ccc(N2CCN(C3CCCN(C(=O)CCN4CCCCO4)C3)CC2)cc1 (centres undefined) returned SENP7 block 1, SENP8 block-1 10, SENP1 inh 2, SENP8 block-2 -2 and SENP6 inh 9.
Screening O=C1Cc2ccccc2C(=O)N1c1ccccc1 returned SENP7 block 18, SENP8 block-1 53*, SENP1 inh -26, SENP8 block-2 17, SENP6 inh 54*, SENP8 conf-1 5, SENP6 confirm 10, SENP7 conf 8, Casp3 select 15, SENP luc ctr 6 and SENP8 conf-2 4.
For COc1cc(C(=O)c2nccc3cc(OC)c(OC)cc23)c([N+](=O)[O-])cc1OC the results were SENP7 block 90*, SENP8 block-1 106*, SENP1 inh 39*, SENP8 block-2 84*, SENP6 inh 95*, SENP8 conf-1 26, SENP6 confirm 56*, SENP7 conf 24, Casp3 select -1, SENP luc ctr -5 and SENP8 conf-2 80*.
For COc1cccc(NC(=S)/C(=C(\[O-])c2ccc(OC(F)F)cc2)[n+]2ccccc2)c1 the results were SENP7 block 9, SENP8 block-1 61*, SENP1 inh -9, SENP8 block-2 0, SENP6 inh 53*, SENP8 conf-1 9, SENP6 confirm 41, SENP7 conf 1, Casp3 select 19, SENP luc ctr 5 and SENP8 conf-2 70*.
For O=C(CN(Cc1ccccc1)C(=O)CCC(=O)Nc1nccs1)NCc1ccc(F)cc1 the results were SENP7 block -7, SENP8 block-1 3, SENP1 inh 0, SENP8 block-2 -9 and SENP6 inh -11.
`Cc1ccc(C(C(=O)NC2CCCC2)N2CCc3ccccc32)cc1` (centres undefined) gave SENP7 block 4, SENP8 block-1 16, SENP1 inh -3, SENP8 block-2 6 and SENP6 inh 1.
Screening Cc1ccc(S(=O)(=O)c2nc(-c3ccco3)oc2SC(C)C)cc1 returned SENP7 block 12, SENP8 block-1 -4, SENP1 inh -6, SENP8 block-2 7 and SENP6 inh -23.
Screening Cc1[nH][nH]c(=O)c1C(c1c(C)[nH][nH]c1=O)c1cn(Cc2cccc3ccccc23)c2ccccc12 returned SENP7 block 24, SENP8 block-1 86*, SENP1 inh 6, SENP8 block-2 42, SENP6 inh 57*, SENP8 conf-1 3, SENP6 confirm 38, SENP7 conf 17, Casp3 select -1, SENP luc ctr -4 and SENP8 conf-2 85*.
O=C1Cc2ccccc2C(=O)N1Cc1ccccc1 was read as SENP7 block 79*, SENP8 block-1 85*, SENP1 inh -5, SENP8 block-2 94*, SENP6 inh 91*, SENP8 conf-1 39, SENP6 confirm 88*, SENP7 conf 64*, Casp3 select 72*, SENP luc ctr -7 and SENP8 conf-2 35.
Screening COc1ccccc1-c1cc(C(=O)Nc2cccnc2)no1 returned SENP8 block-1 -10 and SENP1 inh 1.
For Cc1cccc(-c2noc(-c3cc4ccccc4oc3=O)n2)c1 the results were SENP7 block 82*, SENP8 block-1 -488, SENP1 inh 51*, SENP8 block-2 0, SENP6 inh 11, SENP8 conf-1 20, SENP6 confirm 21, SENP7 conf 21, Casp3 select 38, SENP luc ctr 3, SENP1 conf 0 and SENP1 kinetic 6.
O=C(CCC(=O)N1CCCC1)Nc1ccc(Cl)c(Cl)c1 was read as SENP7 block 0, SENP8 block-1 4, SENP1 inh 3, SENP8 block-2 3 and SENP6 inh 13.
C1CCN(CCC2CCCCN2)CC1 (centres undefined) was read as SENP8 block-1 -4 and SENP1 inh -7.
